Compound activity: PubChem, Broad Institute
Only some compounds are listed: those with a hit (about 3.1% of all), similar ones and a draw of the others.
CSC inhib: cancer stem cell inhibition; cancer stem cell-like cells viability, luminescence; inhibition, % at 7.5 µM; 300,000 tested, 1.1% active; in the data active = inhibition above about 75%; tested in HMLE shEcad cells
Calb FLC: affects C. albicans growth with fluconazole; C. albicans CaCi-2 (fluconazole-resistant clinical isolate) + fluconazole, Alamar Blue growth, 48 h; 300,000 tested, 0.57% active; AID 1979; growth inhibition, % (no concentration beside the values);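 active = growth inhibition above about 58% in most replicates, limit read from the data, passing the limit was not always enough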;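 note: all wells also contain fluconazole at 8 µg/ml as a sub-toxic cotreatment; 0% = median of DMSO wells and 100% = median of geldanamycin control wells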
Beta apoptosis: blocks beta cell apoptosis; INS-1E cytokine-induced death, ATP luminescence, 48 h; percent of positive-control rescue, neutral wells zero; 300,000 tested, 0.8% active; protection from apoptosis, % (test concentration not listed);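 active = Every replicate reaches about 75%, or at least half do and their mean reaches it too, limit read from the data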;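 note: 0% = cytokine-treated negative control wells and 100% = positive control rescue; higher means more ATP so stronger rescue from cytokine killing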
PolyA inhibitor: blocks polyadenylation in yeast reporter cells; 300,000 tested, 0.02% active; activity score, % at 12 µM; S. cerevisiae SKY197-pL101 polyadenylation reporter, beta-gal luminescence; efflux-impaired pdr1/pdr3 knockout yeast; score 100 = 6 SD above DMSO;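 active = lowest replicate activity score at least 50, where 100 means six control SD above control mean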;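 note: yeast exposed to compound for 9 h at 30 °C; higher score means more reporter readthrough which indicates perturbed polyadenylation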
T cruzi inh: blocks replication of Trypanosoma cruzi; T. cruzi beta-gal in NIH3T3, luminescence, 90 h; inhibition, % (no concentration beside the values); 300,000 tested, 1.4% active; AID 1885;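 active = mean inhibition across valid replicates above about 55%, limit read from the data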;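 note: signal also drops with host cell toxicity which is not excluded here; 0% = plate median of DMSO wells and 100% = zero luminescence signal; higher percent means less beta-gal luminescence so fewer parasites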
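compound dosing = single 50 nL compound addition per well in DMSO | material = NIH/3T3 host cells with β-galactosidase reporter T. cruzi | input = 5,000 host fibroblasts per well | timing = ≥90 h infection period, 3 h prior cell attachment | read-out basis = percent inhibition of parasite-derived β-gal signal | detection = GalScreen β-gal luminescence, detergent lysis, 60 min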
HIF act: HIF pathway transcriptional activation; activation, % at 7.5 µM (by protocol); U2OS HRE-luciferase reporter, luminescence; normalized: DMSO 0%, desferrioxamine 100%; 300,000 tested, 0.32% active;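 active = mean activation of at least 10% of the iron chelator positive control signal, with at least half of replicates also reaching 10%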
Starred values were filed as active, the others as inactive; ? = inconclusive; . = no result given.

SMILES	CSC inhib	Calb FLC	Beta apoptosis	PolyA inhibitor	T cruzi inh	HIF act
CCCCCNC(=O)c1cccc(S(=O)(=O)N2CC3(C)CC2CC(C)(C)C3)c1 (stereo unspecified)	8	2	16	-8	44	-1
O=C(Nc1nc(-c2ccccn2)cs1)c1ccc(Cl)s1	80*	-3	92*	14	58*	.
CN(C)CCNC(=O)/C(=C/c1ccc(-c2ccc(Cl)cc2Cl)o1)NC(=O)c1ccccc1	110*	?	99*	1	32	-1
CCOc1ccc(C(=O)Nc2nnc(S(=O)(=O)Nc3ccccc3C)s2)cc1	0	-2	2	-6	1	0
CCc1ccc2[nH]c(=O)c(CN(Cc3ccccc3OC)C(=O)Nc3ccccc3OC)cc2c1	-7	0	8	1	62*	0
Cc1nn(C(=O)c2cccnc2)c(C)c1Sc1ccccc1	-5	6	-16	-23	-25	103*
O=S(=O)(Nc1ccc(-n2cccc2)cc1)c1ccc(F)cc1	7	7	.	-9	2	0
O=C(CN1C(=O)NC2(CCCCC2)C1=O)NCc1ccc2c(c1)OCO2	5	20	-4	5	1	1
COc1ccccc1NC(=O)CCN1C(=O)C2C3CCC(C3)C2C1=O (stereo unspecified)	2	.	-1	-22	-4	0
CC(C)c1cc(C(C)C)c(S(=O)(=O)N2c3ccccc3[C@@]3(Br)C[C@H]4C(=O)N[C@@H](Cc5ccccc5)C(=O)N4[C@@H]23)c(C(C)C)c1	-20	1	.	-8	55*	-4
C/C(=N\NC(=O)c1cccc2ccccc12)c1ccccn1	.	-3	.	-36	64*	1
CC(NCC(O)COC1CCC(C(C)(C)C)CC1)c1ccccc1 (stereo unspecified)	.	-23	5	-51	75*	0
N/C(Cc1ccc(Cl)cc1Cl)=N\OC(=O)Cc1ccccc1	-5	-29	0	-17	-1	-7
COc1cccc(-n2c(CN3CCN(c4ccc(C)cc4)C(C)C3)nc3ccc([N+](=O)[O-])cc3c2=O)c1 (stereo unspecified)	-8	-5	3	2	39	0
CCOC(=O)C1CCN(C(=O)c2c(C)oc3c2C(=O)c2ccccc2C3=O)CC1	60	-4	102*	7	48	0
CC(C)c1ccc(S(=O)(=O)N2CCN(C(=O)C3CCCCC3)CC2)cc1	-19	10	0	4	-2	0
O=[N+]([O-])c1ccc(C2CCCC/C2=N\OCc2cccc(F)c2)c([N+](=O)[O-])c1 (stereo unspecified)	20	3	-1	-33	62*	0
CCNC(=S)N/N=C/c1cccc(OCc2c(F)cccc2Cl)c1	32	11	.	-19	59*	0
CN(C)S(=O)(=O)c1ccc(NC(=O)Cc2ccc(S(=O)(=O)N3CCOCC3)s2)cc1	-7	-9	-9	-9	-10	0
Cc1ccc(CNC(=O)c2ccc([N+](=O)[O-])o2)cc1	-6	-6	-27	1	47	-1
Cc1c(NC(=S)NNC(=O)CCC(=O)O)c(=O)n(-c2ccccc2)n1C	-8	-2	0	1	1	0
O=C(NC(=S)NNC(=O)c1cnccn1)c1ccc(Cl)cc1	94*	94*	4	3	11	1
CCN(C(=O)c1cc2c(=O)[nH]c3ccc(C)cc3c2s1)c1ccccc1C	18	5	11	-4	56*	0
CCCc1ccc(OC(=O)c2ccc(O)cc2Cl)cc1	1	48	13	-60	30	2
COc1c(Cl)cc(Cl)cc1C(=O)Nc1ccc(NC(=O)c2cccs2)cc1	.	1	.	-10	58*	-1
SMILES	CSC inhib	Calb FLC	Beta apoptosis	PolyA inhibitor	T cruzi inh	HIF act
O=c1c2c(nc3c(-c4ccc(Cl)cc4)c[nH]n13)CCCC2	.	5	93*	-1	-7	0
CC(C)=C(C#N)c1nc2ccccc2s1	-4	-16	-6	0	-13	0
CCN(C(=O)COC(=O)c1cccc(NS(=O)(=O)c2ccc(F)c(F)c2)c1)C1CCS(=O)(=O)C1 (stereo unspecified)	-8	6	0	-7	-6	-28
CCC(=NCc1ccc(Cl)c(Cl)c1)c1nc(-c2ccco2)oc1O	102*	-3	5	0	20	0
O=c1[nH]c(CN2CCN(c3ccccc3O)CC2)nc2scc(-c3ccccc3Cl)c12	4	4	-6	-5	49	0
c1ccc(Cc2noc(CN3CCN(CCOc4ccccc4)CC3)n2)cc1	8	1	4	-1	57*	0
NC(=S)N/N=C/c1ccc(-c2cc(Cl)cc(Cl)c2)o1	20	?	-2	8	59*	0
Cc1ccc(-c2nnn(CC(=O)NC3CCN(Cc4ccccc4)CC3)n2)cc1	-4	-8	-5	4	66*	1
C/C(N=Nc1nc2ccccc2s1)=N\Nc1ccccc1O	85*	-6	70	10	1	0
CC(C)(C)c1ccc(C(=O)NC2CCN(Cc3ccccc3)CC2)cc1	19	-21	-4	-63	53	-1
O=C(c1ccco1)c1coc2c1cc(O)c1ccccc12	52	31	100*	-25	-18	0
Cc1cc(=O)oc2cc(OCCCC[n+]3ccccc3)ccc12	12	5	-2	-9	-7	1
O=C(NCCc1ccccc1)c1c(O)c2cccc3c2n(c1=O)CC3	-2	90*	-3	5	-7	0
O=C(NCCN1C(=O)S/C(=C\c2ccccc2F)C1=O)C1CCCN1C(=O)c1cccs1 (stereo unspecified)	-4	13	-1	2	-5	0
O=S(=O)(c1ccc(N2CCN(Cc3ccccc3)CC2)nc1)N1CCCC1	.	.	0	.	.	.
CCCCCc1nnc(NC(=O)C2=COCCO2)s1	-6	4	-6	-6	-22	4
Cn1c(=O)n(CC#N)c2ccccc21	1	102*	-1	0	-16	0
CN(C)CCNC(=O)COc1ccc(C23CC4CC(CC(C4)C2)C3)cc1	82*	-15	13	-26	68*	0
COC(=O)C1CCN(Cc2c(C(=O)N3C[C@@H](C)O[C@@H](C)C3)nc3ccc(Cl)cn23)CC1	-6	87*	-2	-7	-14	-1
COc1cccc(C2=NCCc3cc4c(cc32)OCO4)c1OC	-12	-5	-1	-1	8	0
O=C1C(NS(=O)(=O)c2ccc(Br)cc2)=C(N2CCCCC2)C(=O)c2ccccc21	8	-8	20	11	22	0
C[C@@H]1CC=C[C@H]2[C@H]1C(=O)N(Cc1ccccc1)[C@H]2c1ccc2ccccc2c1	86*	-11	18	-5	15	-1
CCN(CC)CCNC(=O)c1cc(Nc2ccc(OC)c(OC)c2)nc2ccccc12	-7	0	2	-1	-9	0
